Hits are enriched below; roughly 3.1% of the tested compounds scored in any of these assays.
hERG protect: shields human hERG channel from block by proarrhythmic agents; hit rate 0.51% among 310,000; activation (rescue from dofetilide block), less the hit threshold, % at 10 µM; AID 1511; CHO-hERG, FluxOR thallium flux, dofetilide IC70 present; Q12809;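 active = activation above the mean of controls blocked by dofetilide plus 5 SD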;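 note: thallium influx through hERG after potassium depolarization seen as dye fluorescence rise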
KCNQ1 inh: inhibitors of human KCNQ1 potassium channel. P51787. CHO-K1 KCNQ1, FluxOR thallium flux fluorescence; stronger effect = higher value. B-score at 10 µM. hit rate 1.3% among 310,000;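 active = compounds whose thallium flux B-score, printed positive for inhibition, exceeds three library SD while starting fluorescence stays within three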;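 note: channel opened by potassium depolarization with thallium stimulus after 20 min compound exposure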
Target sequence (P51787 whole entry, looked up): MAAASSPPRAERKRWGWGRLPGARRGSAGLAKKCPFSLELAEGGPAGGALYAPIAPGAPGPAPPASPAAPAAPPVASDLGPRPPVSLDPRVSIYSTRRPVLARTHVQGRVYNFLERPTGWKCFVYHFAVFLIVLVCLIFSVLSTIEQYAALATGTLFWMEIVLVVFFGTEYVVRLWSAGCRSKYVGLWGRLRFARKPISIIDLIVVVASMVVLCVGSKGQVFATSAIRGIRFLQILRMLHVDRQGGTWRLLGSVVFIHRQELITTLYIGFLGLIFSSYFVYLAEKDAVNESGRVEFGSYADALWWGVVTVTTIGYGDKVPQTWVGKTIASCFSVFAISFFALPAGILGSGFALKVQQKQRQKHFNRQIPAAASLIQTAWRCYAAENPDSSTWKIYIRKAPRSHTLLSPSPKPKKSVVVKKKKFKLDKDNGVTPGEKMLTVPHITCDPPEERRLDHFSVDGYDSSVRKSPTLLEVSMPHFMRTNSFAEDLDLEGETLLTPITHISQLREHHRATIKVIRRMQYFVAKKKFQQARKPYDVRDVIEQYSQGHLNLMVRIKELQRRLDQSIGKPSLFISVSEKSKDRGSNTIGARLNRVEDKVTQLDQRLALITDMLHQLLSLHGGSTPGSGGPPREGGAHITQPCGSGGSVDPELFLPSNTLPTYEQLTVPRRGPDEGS
KCNK9 inh: inhibitors of human KCNK9 two-pore domain potassium channel; Q9NPC2; HEK293 KCNK9, FluxOR thallium flux fluorescence; stronger effect = lower value; B-score at 10 µM; hit rate 1.2% among 310,000; AID 488922;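 active = ratio B-score over 3 SD below the library mean, with starting fluorescence within 5 SD of its mean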;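 note: negative B-score means less thallium flux so channel inhibition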
KCNQ1 pot: potentiators or activators of human KCNQ1 potassium channel; CHO-K1 KCNQ1, thallium flux FluxOR fluorescence; stronger effect = higher value; B-score at 10 µM; hit rate 0.35% among 310,000; AID 2648;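 active = fluorescence ratio B-score, a plate-corrected score, at least three library SD, with initial intensity B-score within 5 SD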
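assay system = CHO-K1 cells stably expressing KCNQ1 | medium = assay buffer, equal DMSO in all wells | timing = 37 °C overnight plating, 90-min dark dye load, 20-min compound pretreatment | measured by = kinetic FluxOR thallium fluorescence, 10-s 1-Hz baseline, 110-s post-stimulus read | measure = fluorescence change relative to baseline, converted to B score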
KCNK3 block: human KCNK3 channel inhibition, primary screen | O14649 | CHO-KCNK3 thallium flux, FluxOR fluorescence; stronger effect = lower value | B-score at 10 µM | hit rate 0.84% among 340,000 | AID 602410;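 active = B-score under library mean minus 4 SD, starting fluorescence ratio at most library mean plus 5 SD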;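 note: more negative B-score means stronger inhibition of thallium flux through KCNK3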
KCNQ1 block val: human KCNQ1 channel inhibition, validation assay | shares compounds with KCNQ1 inh | KCNQ1 cell line, FluxOR thallium flux fluorescence | inhibition, % at 10 µM | hit rate 93% among 1,600;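 active = primary screen active, with duplicate mean exceeding buffer control mean plus 3 SD of buffer wells, cut at about 28% in these data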
CHO KCNQ1 ctr: KCNQ1 inhibitor counter-screen hit in parental CHO cells; shares compounds with KCNQ1 inh; parental CHO-K1, FluxOR thallium flux fluorescence ratio; stronger effect = lower value; zero means no signal rise above baseline; fluorescence ratio (Tl flux) at 10 µM; hit rate 21% among 1,600; AID 588366;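 active = mean of duplicate thallium-flux fluorescence ratios in parental host cells more than 5 SD below the buffer control mean, cut at about 0.38 in these data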;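 note: ratio is peak minus minimum fluorescence divided by baseline fluorescence; actives read low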
KCNQ1 APC inh: confirmation of human KCNQ1 potassium channel inhibitors by electrophysiology; KCNQ1-CHO cells, automated patch clamp current; hit rate 20% among 490; calls only at 10 µM; AID 624120; shares compounds with KCNQ1 inh;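 active = KCNQ1 current drop exceeding 3 SD of negative control wells, seen in both duplicate runs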;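 note: steady state current during a 2 s step from -80 to +40 mV; negative values mean current inhibition and positive values mean potentiation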
KCNQ2 spec: KCNQ1 inhibitor that also blocks rat KCNQ2 channel | shares compounds with KCNQ1 inh | KCNQ2 cells, FluxOR thallium flux fluorescence | AID 651746 | hit rate 71% among 1,600 | inhibition, % at 10 µM;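 active = mean percent inhibition of the KCNQ2 thallium signal more than 5 SD above the buffer-only control wells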;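 note: KCNQ2 expressed in CHO cells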
KCNQ1 KCNE1 spec: human KCNQ1/KCNE1 inhibition in KCNQ1 specificity screen | AID 652147 | hit rate 77% among 1,600 | KCNQ1/KCNE1 cells, FluxOR thallium flux fluorescence | inhibition, % at 10 µM | shares compounds with KCNQ1 inh;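 active = mean percent inhibition of duplicate wells above the buffer-only control mean plus 3 SD of those controls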
KCNK9 block conf: human KCNK9 inhibitor confirmation; shares compounds with KCNK9 inh; HEK293 KCNK9 cells, FluxOR thallium flux fluorescence; inhibition, % at 10 µM; hit rate 43% among 4,900; AID 492992;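 active = thallium signal inhibited by more than 5 SD of the compound-free buffer control wells, on both duplicate plates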
Kir21 sel: selectivity of KCNK9 modulators against mouse Kir2.1. shares compounds with KCNK9 inh. Kir2.1 cells, FluxOR thallium flux fluorescence. inhibition, % at 10 µM. hit rate 4% among 4,900;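 active = thallium signal drop more than 5 SD beyond the mean of the no-compound control wells, seen in both duplicate plates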;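 note: signal is fluorescence rise after thallium addition divided by baseline fluorescence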
HEK293 Tl ctr: non-induced cell nonspecific activity of KCNK9 modulators | shares compounds with KCNK9 inh | non-induced KCNK9-HEK293, FluxOR thallium flux | inhibition, % at 10 µM | hit rate 40% among 4,900;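 active = thallium signal drop beyond 5 SD of the untreated control mean, on both duplicate plates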
KCNK3 inh conf: confirmation of human KCNK3 two-pore domain potassium channel inhibitors; shares compounds with KCNK3 block; CHO-KCNK3 thallium flux, FluxOR fluorescence; 0% buffer, 100% carvedilol maximal block; ratio percent of control, % at 10 µM; hit rate 99% among 2,400; AID 651638;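 active = ratio percent of control, averaged over triplicates, above buffer control mean plus 5 SD, cut at about 64% in these data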;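 note: ratio is the fluorescence rise from min to max over baseline after thallium stimulus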
KCNK3 noninduced: counter-screen for KCNK3 inhibitors: effect in non-induced cells; shares compounds with KCNK3 block; non-induced KCNK3 parental cells, FluxOR thallium flux; stronger effect = lower value; thallium flux ratio (lower = more inhibition) at 10 µM; hit rate 40% among 2,400;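 active = thallium flux ratio, averaged over three wells, more than 5 SD below the buffer control mean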;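 note: host cells are CHO cells without KCNK3 induction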
Hits are given with their value; - = inactive; . = no result given; + = active, no number.

SMILES	hERG protect	KCNQ1 inh	KCNK9 inh	KCNQ1 pot	KCNK3 block	KCNQ1 block val	CHO KCNQ1 ctr	KCNQ2 spec	KCNQ1 KCNE1 spec	KCNK3 inh conf	KCNK3 noninduced	others
CNc1ccccc1C(C)(C)c1cc(-c2cccc(Br)c2)no1	-	6	-	-	-10.7	121.5	-	106.0%	117.0%	121.0	0.15	KCNQ1 APC inh=-
CC(C)(C)c1cc(C(=O)NCc2cc(F)cc3c2OCOC3)n(Cc2ccccc2)n1	-	9	-7.9	-	-12	134	0.37	101%	198%	135	0.13
Cc1cccc(C(=O)NNC(=O)c2c(-c3ccccc3Cl)noc2C)c1O	-	-	-	-	-	.	.	.	.	.	.
COc1cccc(C(=O)OC(C)CN2CCCC2)c1 (centres undefined)	-	-	-	-	-	.	.	.	.	.	.
Cc1cc(-c2ccc(C(C)C)c(S(=O)(=O)N3CCOc4ccccc43)c2)on1	-	7	-6.66	-	-11.5	96.0	-	82.7%	107.0%	110.7	-	KCNQ1 APC inh=-
O=C(COc1ccccc1Cl)NNC(=O)c1ccc2c(=O)n3c(nc2c1)CCC3	.	.	.	.	-	.	.	.	.	.	.
CC1CCN(C(c2ccc(N(C)C)cc2)c2nnnn2Cc2ccc(F)cc2)CC1 (centres undefined)	-	-	-	-	-	.	.	.	.	.	.
CCc1ccc(CN(C)C(=O)c2cc(COc3cccc4cnccc34)on2)cc1	-	11	-10.1	-	-13.8	160.0	0.326	132.0%	+	126.7	0.147	KCNK9 block conf=-;Kir21 sel=-;HEK293 Tl ctr=-
COc1ccc(NC(=O)c2ccccc2OCc2ccc(F)cc2)c(OC)c1	-	8	-12.1	-	-10.9	75.5	-	84.7%	108.0%	108.3	-	KCNK9 block conf=72.5%;Kir21 sel=-;HEK293 Tl ctr=32.5%
Cc1ccc(NC(=O)c2cc(-c3cccs3)nc3ccccc23)nc1	-	6	-	-	-11	88	0.37	121%	196%	111	0.14
COc1cccc(NC(=O)Nc2ccc(C(C)(C)C)cc2)c1	-	13	-	-	-13	152	0.35	109%	+	134	0.13
O=C1CC(N2CCC(Cc3ccccc3)CC2)C(=O)N1CCc1ccccc1 (centres undefined)	-	-	-	-	-	.	.	.	.	.	.	KCNK9 block conf=-;Kir21 sel=-;HEK293 Tl ctr=-
Cc1ccc(C(=O)N/N=C\c2ccc(Br)o2)o1	-	-	-	-	-	.	.	.	.	.	.
O=C(O)c1ccc(NC2=C(Cl)C(=O)c3ccccc3C2=O)cc1	-	15	-12.4	-	-11.7	167.0	0.261	117.7%	+	137.0	0.0923
COc1cccc(-c2nc(NC3CCCC3)c3ccccc3n2)c1O	-	9	-	-	-12.9	140.0	0.322	126.3%	98.0%	133.3	-
Cc1ccc(Cl)cc1N1CCN(C(=S)NCCc2ccccc2)CC1	-	12	-	-	-11	111	-	117%	108%	128	0.15	KCNQ1 APC inh=-
O=C(CCl)N(c1ccc(Cl)cc1)c1c[nH]c2ccccc12	-	-	-	-	-	.	.	.	.	.	.	KCNK9 block conf=-;Kir21 sel=-;HEK293 Tl ctr=-
Cc1ccccc1C(=O)Oc1cccc(Nc2ncnc3ccccc23)c1	-	11	-7.17	-	-8.83	152.0	0.289	121.0%	+	132.3	0.149
O=C(CN1C(=O)NC2(CCc3ccccc32)C1=O)c1ccc(F)c(F)c1 (centres undefined)	-	-	-	-	-	.	.	.	.	.	.
O=[N+]([O-])c1c(Nc2ccccc2O)cc(Cl)c2nonc12	-	21	-	-	-12	184	0.2	151%	+	154	0.076
Cc1ccc(C(=O)OCCN2CCN(c3ncc(C(F)(F)F)cc3Cl)CC2)cc1	-	-	-	-	-	.	.	.	.	.	.	KCNK9 block conf=-;Kir21 sel=-;HEK293 Tl ctr=-
O=C(O)c1cccc(NC2=C(Cl)C(=O)c3ccccc3C2=O)c1	-	16	-	-	-8.71	155.0	0.28	118.7%	+	126.3	0.123
CCOC(=O)c1sc2nc(C)nc(NCc3cccnc3)c2c1C	-	-	-	-	-	.	.	.	.	.	.
COc1ccc2nc3c(cc2c1)c(NC(=O)c1cccs1)nn3CC(C)C	-	6	-8.96	-	-9.84	143.5	0.287	126.7%	+	93.7	0.148	KCNK9 block conf=-;Kir21 sel=-;HEK293 Tl ctr=-
O=C(Nc1cccc(S(=O)(=O)N2CCOCC2)c1)c1cc(S(=O)(=O)N2CCOCC2)c(Cl)cc1Cl	.	.	.	.	-	.	.	.	.	.	.
SMILES	hERG protect	KCNQ1 inh	KCNK9 inh	KCNQ1 pot	KCNK3 block	KCNQ1 block val	CHO KCNQ1 ctr	KCNQ2 spec	KCNQ1 KCNE1 spec	KCNK3 inh conf	KCNK3 noninduced	others
CC(C(=O)NCC1CCCCC1)N(C)Cc1ccc(Cl)cc1 (centres undefined)	-	9	-7.17	-	-9.72	75.5	0.376	68.7%	98.5%	105.3	-
COc1cccc(NC(=O)Nc2ccc3c(c2)N(C)C(=O)CS3)c1	-	6	-	-	-11	114	0.36	114%	+	119	-
CN(CC(=O)Nc1cccc(S(=O)(=O)N2CCOCC2)c1)CC(=O)Nc1ccc(Cl)c(C(F)(F)F)c1	-	8	-	-	-11.5	118.5	-	93.3%	54.0%	119.7	0.136	KCNQ1 APC inh=-
CC1CN(c2cc(-c3ccccc3)c3ccccc3n2)CC(C)O1 (centres undefined)	-	-	-	-	-	.	.	.	.	.	.	KCNK9 block conf=-;Kir21 sel=-;HEK293 Tl ctr=-
NC(=O)c1ccccc1NC(=O)CN1CCOCC1	-	-	-	-	-	.	.	.	.	.	.
CSc1ccc(CN(C)C(C)C(=O)NCC2CCCCC2)cc1 (centres undefined)	-	6	-	-	-9.36	65.5	-	69.0%	79.5%	95.3	-

Source: PubChem (Johns Hopkins Ion Channel Center)
